Measured values pooled from the literature.
Lines come from different studies, so protocols differ.
Effect on: cell growth or viability

The IC50 of `N.N.[Cl][Pt][Cl]` is reported as 17000 nM (M21; SRB; 48 h).
`N.N.[Cl][Pt][Cl]` gave an IC50 of 9380 nM (B16-F10; MTT).
`Cc1sc2c(c1C)C(c1ccc(Cl)cc1)=N[C@@H](CC(=O)Nc1ccc(O)cc1)c1nnc(C)n1-2` gave an IC50 of 12.6 nM (MB002; 7 days).
With `CN[C@@H]1C[C@H]2O[C@@](C)([C@@H]1OC)n1c3ccccc3c3c4c(c5c6ccccc6n2c5c31)C(=O)NC4` the Kb was 4 nM (KB 3-1; WST-1; 5 days).
`N.N.[Cl][Pt][Cl]` gave an IC50 of greater than 100000 nM (CCD 19Lu; 24 h).
The IC50 of `COc1ccc2c(c1)[nH]c1c(C)nccc12` is reported as 20200 nM (BT-474; MTT; 72 h).
`CC[C@H](Nc1nc(NCc2cnc(C)cc2C)c2ncn(C(C)C)c2n1)[C@@H](C)O` has an IC50 of 277 nM (MB002; 7 days).
`CC[C@H](C)[C@@H]([C@@H](CC(=O)N1CCC[C@H]1[C@H](OC)[C@@H](C)C(=O)N[C@H](C)[C@@H](O)c1ccccc1)OC)N(C)C(=O)[C@@H](NC(=O)[C@H](C(C)C)N(C)C(=O)CCc1cn(CCOCCOCCOCCOCC(=O)NCc2ccc(CN3C(=O)[C@H]4CC(=O)N[C@H](C(=O)O)CC(=O)NCC(=O)N[C@@H](CCCNC(=N)N)C(=O)NC[C@H]3C(=O)N4)cc2)nn1)C(C)C` gave an IC50 of 400 nM (M21; MTT; 72 h).
`CC[C@@H]1C(=O)N(C)c2cnc(Nc3ccc(C(=O)NC4CCN(C)CC4)cc3OC)nc2N1C1CCCC1` has an IC50 of 3.4 nM (MB002; 7 days).
With `CC[C@H](C)[C@@H]([C@@H](CC(=O)N1CCC[C@H]1[C@H](OC)[C@@H](C)C(=O)N[C@H](C)[C@@H](O)c1ccccc1)OC)N(C)C(=O)[C@@H](NC(=O)[C@H](C(C)C)N(C)C(=O)OCc1ccc(NC(=O)[C@H](C)NC(=O)[C@@H](NC(=O)CCc2cn(CCOCCOCCOCCOCC(=O)NCc3ccc(CN4C(=O)[C@H]5CC(=O)N[C@H](C(=O)O)CC(=O)NCC(=O)N[C@@H](CCCNC(=N)N)C(=O)NC[C@H]4C(=O)N5)cc3)nn2)C(C)C)cc1)C(C)C` the IC50 was 6.94 nM (M21; MTT; 72 h).
